Source: article PMC4166031 (Bioconjugate Chemistry, 2014)

Experiments:
[1] = Biodistribution in athymic nude mice bearing U87MG glioma xenografts; type: in vivo; conditions: female, athymic nu/nu, mouse, iv, total radioactivity
[2] = test system: U87MG human glioma xenografts; experiment: as above; type: in vivo
[3] = Solution stability in the kit matrix by radio-HPLC; type: physicochemical; conditions: kit matrix (TPPTS, tricine, mannitol, succinate buffer); monitored by radio-HPLC for 6 h
U87MG glioma xenografts = experiment: SPECT/CT quantification of tumor uptake, U87MG glioma model; type: in vivo, athymic nude mice; conditions: ~37 MBq i.v., SPECT/CT at 60 min p.i.
Procedure, shortened: (§1)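 Mice bearing U87MG glioma and MDA-MB-231 breast xenografts (4 weeks post-inoculation) got ~37 MBq 99mTc radiotracer (not HPLC-purified) in 0.1 mL saline by tail vein, under ~2.0% isoflurane. Multi-pinhole SPECT (75 projections over 30 min per frame, 2 frames), then CT at 45 kV, 500 μA. Tumors delineated on CT/SPECT; activity taken from a γ-counter-calibrated source standard curve, as %ID/cm3.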

[4] = SPECT/CT quantification of tumor uptake, MDA-MB-231 breast tumor model; type: in vivo, athymic nude mice; conditions: athymic nude, mouse, iv, 37 MBq, total radioactivity
Procedure, shortened: as §1

[5] = 5 min p.i., U87MG glioma-bearing athymic nude mice

With `N=C(N)NCCC[C@@H]1NC(=O)[C@H](CCCCNC(=O)[C@H](CC(=O)O)NC(=O)[C@H](CC(=O)O)NC(=O)[C@H](CC(=O)O)NC(=O)CC[C@H](NC(=O)CCOCCOCCOCCOCCNC(=O)c2ccc(NN)nc2)C(=O)N[C@@H](CC(=O)O)C(=O)N[C@@H](CC(=O)O)C(=O)N[C@@H](CC(=O)O)C(=O)NCCCC[C@@H]2NC(=O)[C@@H](Cc3ccccc3)NC(=O)[C@H](CC(=O)O)NC(=O)CNC(=O)[C@H](CCCNC(=N)N)NC2=O)NC(=O)[C@@H](Cc2ccccc2)NC(=O)[C@H](CC(=O)O)NC(=O)CNC1=O` [^99mTc-P6D-RGD2, [^99mTc(HYNIC-P6D-RGD2)(tricine)(TPPTS)], metal not drawn] as the compound, how does the tissue uptake at 1 h ([1]; blood, 14 mg/kg) read?
Its tissue uptake at 1 h is 0.23 ± 0.01 %ID/g.

And the tissue uptake at 1 h ([1]; brain, 14 mg/kg)?
The tissue uptake at 1 h was 0.02 ± 0.01 %ID/g.

What about the tissue uptake at 1 h ([1]; eyes, 14 mg/kg) of the same compound?
Its tissue uptake at 1 h is 0.23 ± 0.1 %ID/g.

And the tissue uptake at 1 h ([1]; heart, 14 mg/kg)?
The tissue uptake at 1 h was 0.2 ± 0.07 %ID/g.

And the tissue uptake at 1 h ([1]; intestine, 14 mg/kg)?
The tissue uptake at 1 h was 0.22 ± 0.11 %ID/g.

And the tissue uptake at 1 h ([1]; kidneys, 14 mg/kg)?
Its tissue uptake at 1 h is 23.9 ± 3.61 %ID/g.

What about the tissue uptake at 1 h ([1]; liver, 14 mg/kg) of the same compound?
The tissue uptake at 1 h was 0.28 ± 0.04 %ID/g.

And the tissue uptake at 0.5 h ([1]; lungs, 0.1 MBq)?
The tissue uptake at 0.5 h was 2.05 ± 0.28 %ID/g.

And the tissue uptake at 1 h ([1]; lungs, 0.1 MBq)?
The tissue uptake at 1 h was 1.85 ± 0.2 %ID/g.

What about the tissue uptake at 2 h ([1]; lungs, 0.1 MBq) of the same compound?
Its tissue uptake at 2 h is 1.11 ± 0.42 %ID/g.

What about the tissue uptake at 0.5 h ([1]; muscle, 0.1 MBq) of the same compound?
Its tissue uptake at 0.5 h is 1.79 ± 0.2 %ID/g.

And the tissue uptake at 1 h ([1]; muscle, 0.1 MBq)?
Its tissue uptake at 1 h is 1.59 ± 0.25 %ID/g.

What about the tissue uptake at 2 h ([1]; muscle, 0.1 MBq) of the same compound?
The tissue uptake at 2 h was 0.79 ± 0.23 %ID/g.

What about the tissue uptake at 0.5 h ([1]; spleen, 0.1 MBq) of the same compound?
Its tissue uptake at 0.5 h is 2.6 ± 0.37 %ID/g.

What about the tissue uptake at 1 h ([1]; spleen, 0.1 MBq) of the same compound?
Its tissue uptake at 1 h is 2.58 ± 0.46 %ID/g.

What about the tissue uptake at 2 h ([1]; spleen, 0.1 MBq) of the same compound?
The tissue uptake at 2 h was 2.4 ± 0.37 %ID/g.

And the tissue to tissue ratio at 0.5 h ([1]; tumor and blood, 0.1 MBq)?
The tissue to tissue ratio at 0.5 h was 2.5 ± 0.33.

And the tissue to tissue ratio at 1 h ([1]; tumor and blood, 0.1 MBq)?
The tissue to tissue ratio at 1 h was 6.5 ± 0.58.

What about the tissue to tissue ratio at 2 h ([1]; tumor and blood, 0.1 MBq) of the same compound?
The tissue to tissue ratio at 2 h was 6.98 ± 4.06.

And the tissue to tissue ratio at 0.5 h ([1]; tumor and liver, 0.1 MBq)?
The tissue to tissue ratio at 0.5 h was 0.65 ± 0.15.

And the tissue to tissue ratio at 1 h ([1]; tumor and liver, 0.1 MBq)?
The tissue to tissue ratio at 1 h was 0.87 ± 0.17.

And the tissue to tissue ratio at 2 h ([1]; tumor and liver, 0.1 MBq)?
The tissue to tissue ratio at 2 h was 0.84 ± 0.18.

What about the tissue to tissue ratio at 1 h ([1]; tumor and lung, 14 mg/kg) of the same compound?
The tissue to tissue ratio at 1 h was 1.1 ± 0.13.

And the tissue to tissue ratio at 0.5 h ([1]; tumor and lung)?
Its tissue to tissue ratio at 0.5 h is 1.19 ± 0.35.

And the tissue to tissue ratio at 1 h ([1]; tumor and lung)?
Its tissue to tissue ratio at 1 h is 1.68 ± 0.1.

And the tissue to tissue ratio at 2 h ([1]; tumor and lung)?
Its tissue to tissue ratio at 2 h is 2.41 ± 0.73.

What about the tissue to tissue ratio at 0.5 h ([1]; tumor and muscle) of the same compound?
The tissue to tissue ratio at 0.5 h was 1.97 ± 0.53.

What about the tissue to tissue ratio at 1 h ([1]; tumor and muscle) of the same compound?
Its tissue to tissue ratio at 1 h is 2 ± 0.36.

What about the tissue to tissue ratio at 2 h ([1]; tumor and muscle) of the same compound?
The tissue to tissue ratio at 2 h was 3.3 ± 1.24.

And the tissue uptake at 0.5 h ([1]; tumor, 0.1 MBq)?
The tissue uptake at 0.5 h was 2.85 ± 0.55 %ID/g.

And the tissue uptake at 1 h ([1]; tumor, 0.1 MBq)?
The tissue uptake at 1 h was 3.13 ± 0.47 %ID/g.

What about the tissue uptake at 2 h ([1]; tumor, 0.1 MBq) of the same compound?
The tissue uptake at 2 h was 2.45 ± 0.9 %ID/g.

And the “Initial blood radioactivity level, fold higher than ^99mTc-3P-RGD2” value [2, 5]?
Its value is roughly 3 ×.

And the “Initial blood radioactivity level, fold higher than ^99mTc-P6G-RGD2” value [2, 5]?
The value was roughly 5 ×.

What about the “Integrin αvβ3 specificity of tumor uptake (blocking experiment)” value ([2]; 60 min p.i., with/without coinjection of excess RGD2 (350 μg/mouse or 14 mg/kg)) of the same compound?
Its value is “integrin αvβ3-specific”.

What about the “Time remained stable in the kit matrix postlabeling” value [3] of the same compound?
Its value is “more than 6 h”.

Which tissue uptake at 0.5 h ([1]; lungs, 0.1 MBq) does the source give for `N=C(N)NCCC[C@@H]1NC(=O)[C@H](CCCCNC(=O)CNC(=O)CNC(=O)CNC(=O)CC[C@H](NC(=O)CCOCCOCCOCCOCCNC(=O)c2ccc(NN)nc2)C(=O)NCC(=O)NCC(=O)NCC(=O)NCCCC[C@@H]2NC(=O)[C@@H](Cc3ccccc3)NC(=O)[C@H](CC(=O)O)NC(=O)CNC(=O)[C@H](CCCNC(=N)N)NC2=O)NC(=O)[C@@H](Cc2ccccc2)NC(=O)[C@H](CC(=O)O)NC(=O)CNC1=O` [^99mTc-P6G-RGD2, [^99mTc(HYNIC-P6G-RGD2)(tricine)(TPPTS)], metal not drawn] here?
The tissue uptake at 0.5 h was 4.38 ± 0.55 %ID/g.

What about the tissue uptake at 1 h ([1]; lungs, 0.1 MBq) of the same compound?
The tissue uptake at 1 h was 3.83 ± 0.56 %ID/g.

What about the tissue uptake at 2 h ([1]; lungs, 0.1 MBq) of the same compound?
The tissue uptake at 2 h was 2.81 ± 0.36 %ID/g.

What about the tissue uptake at 0.5 h ([1]; muscle, 0.1 MBq) of the same compound?
Its tissue uptake at 0.5 h is 1.75 ± 0.24 %ID/g.

And the tissue uptake at 1 h ([1]; muscle, 0.1 MBq)?
The tissue uptake at 1 h was 1.68 ± 0.33 %ID/g.

And the tissue uptake at 2 h ([1]; muscle, 0.1 MBq)?
Its tissue uptake at 2 h is 0.83 ± 0.11 %ID/g.

What about the tissue uptake at 0.5 h ([1]; spleen, 0.1 MBq) of the same compound?
The tissue uptake at 0.5 h was 3.08 ± 0.88 %ID/g.

What about the tissue uptake at 1 h ([1]; spleen, 0.1 MBq) of the same compound?
The tissue uptake at 1 h was 2.68 ± 0.57 %ID/g.

And the tissue uptake at 2 h ([1]; spleen, 0.1 MBq)?
Its tissue uptake at 2 h is 2.31 ± 0.27 %ID/g.

What about the tissue to tissue ratio at 0.5 h ([1]; tumor and blood, 0.1 MBq) of the same compound?
The tissue to tissue ratio at 0.5 h was 14.1 ± 1.25.

What about the tissue to tissue ratio at 1 h ([1]; tumor and blood, 0.1 MBq) of the same compound?
Its tissue to tissue ratio at 1 h is 15.6 ± 2.79.

And the tissue to tissue ratio at 2 h ([1]; tumor and blood, 0.1 MBq)?
The tissue to tissue ratio at 2 h was 41.8 ± 5.13.

And the tissue to tissue ratio at 0.5 h ([1]; tumor and liver, 0.1 MBq)?
The tissue to tissue ratio at 0.5 h was 2.95 ± 0.33.

And the tissue to tissue ratio at 1 h ([1]; tumor and liver, 0.1 MBq)?
Its tissue to tissue ratio at 1 h is 2.86 ± 0.3.

What about the tissue to tissue ratio at 2 h ([1]; tumor and liver, 0.1 MBq) of the same compound?
Its tissue to tissue ratio at 2 h is 3.21 ± 0.53.

What about the tissue to tissue ratio at 0.5 h ([1]; tumor and lung) of the same compound?
The tissue to tissue ratio at 0.5 h was 2.07 ± 0.15.

What about the tissue to tissue ratio at 1 h ([1]; tumor and lung) of the same compound?
The tissue to tissue ratio at 1 h was 2.35 ± 0.24.

And the tissue to tissue ratio at 2 h ([1]; tumor and lung)?
The tissue to tissue ratio at 2 h was 2.71 ± 0.12.

What about the tissue to tissue ratio at 0.5 h ([1]; tumor and muscle) of the same compound?
The tissue to tissue ratio at 0.5 h was 5.04 ± 0.68.

And the tissue to tissue ratio at 1 h ([1]; tumor and muscle)?
The tissue to tissue ratio at 1 h was 5.09 ± 0.51.

What about the tissue to tissue ratio at 2 h ([1]; tumor and muscle) of the same compound?
The tissue to tissue ratio at 2 h was 9.42 ± 1.25.

And the tissue uptake at 0.5 h ([1]; tumor, 0.1 MBq)?
The tissue uptake at 0.5 h was 8.85 ± 0.67 %ID/g.

What about the tissue uptake at 1 h ([1]; tumor, 0.1 MBq) of the same compound?
Its tissue uptake at 1 h is 8.17 ± 1.1 %ID/g.

What about the tissue uptake at 2 h ([1]; tumor, 0.1 MBq) of the same compound?
The tissue uptake at 2 h was 7.82 ± 0.76 %ID/g.

And the “Tumor uptake on the basis of SPECT quantification” value (U87MG glioma xenografts)?
Its value is roughly 8.2 %ID/cm^3.

What about the tissue uptake per volume at 1 h [4] of the same compound?
The tissue uptake per volume at 1 h was 3.5 %ID/mL.

What about the “Time remained stable in the kit matrix postlabeling” value [3] of the same compound?
Its value is “more than 6 h”.
